According to ChEMBL document CHEMBL3120053, “Airborne antituberculosis activity of Eucalyptus citriodora essential oil” (J Nat Prod, 2014):
Converted amounts (≈) assume the structure as drawn.

test system: Mycobacterium tuberculosis; experiment: Antimicrobial activity against Mycobacterium tuberculosis H37Rv assessed as growth inhibition by gaseous contact assay relative to control; assay type: functional
Outline: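 Gaseous contact (microatmosphere) assay. Virulent pan-sensitive M.tb H37Rv (ATCC 27294) frozen stocks were diluted so 100 μL gave 200−400 colonies on Middlebrook 7H11 agar, then dried 4−5 h at room temperature. 5 μL of sample in EtOAc (100 mg/mL) went on a filter disk in the inverted lid (≈70 cm3 headspace). Plates were sealed, held at 37 °C, cfu counted at 21 days, and % inhibition calculated.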

| Structure (SMILES) | growth inhibition (GI) |
| --- | --- |
| CC12CCC(CC1)C(C)(C)O2 [EUCALYPTOL] | 0% |
| CC(C)=CCC[C@H](C)CC=O [(-)-CITRONELLAL] | 18% |
| CC(C)=CCCC(C)CCO (centres undefined) [CITRONELLOL] | 100% |
| C=C(C)[C@@H]1CC[C@@H](C)C[C@H]1O [ISOPULEGOL] | 64% |

test system: not listed separately; experiment: Partition coefficient, log K of the compound in n-hexane/methyl tert-butylether/acetonitrile 10:1:10 solvent system by HSCCC/EECCC analysis; assay type: physicochemical
Outline: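 K values derived from volumetric measurements of the HSCCC run. Fraction collection began 1 h after loading at 4 min (6 mL) per fraction. Elution ran 5 h, then sweep elution and extrusion of the stationary phase for another 5 h, giving 160 TLC-monitored fractions.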

| Structure (SMILES) | log K |
| --- | --- |
| C=C(C)[C@H]1CC[C@@H](C)C[C@H]1O (relative stereo) | 2.98 |
| C=C(C)[C@@H]1CC[C@@]2(C)CCCC(=C)[C@@H]2C1 [BETA-SELINENE] | 1.79 |
| C/C1=C\CC(C)(C)/C=C/C[C@@]2(C)O[C@@H]2CC1 | 1.55 |
| CC1=CC[C@@H](C(C)(C)O)CC1 [ALPHA-TERPINEOL] | 0.82 |
| CC(=O)OCCC(C)CCC=C(C)C (centres undefined) [CITRONELLYL ACETATE] | 1.55 |
| C=C1CCC[C@]2(C)CC[C@@H](C(C)(C)O)C[C@@H]12 [BETA-EUDESMOL] | 1.6 |
| C=CC(C)(O)CCC=C(C)C (centres undefined) [LINALOOL] | 0.74 |
| CC(C)=CCC/C(C)=C/CC/C(C)=C/CC/C(C)=C/CO [GERANYLGERANIOL] | 1.6 |
| C=C(C)[C@H]1CC[C@H](C)C[C@H]1O (relative stereo) | 0.82 |
| CC12CCCCC1=CC(=O)CC2 (centres undefined) | 1.55 |
| CC1(C)C[C@H]2[C@H]1CC[C@]1(C)CCC[C@@]2(O)C1 | 1.6 |
| C=C1CC[C@@H]2[C@H]([C@H]3[C@H]1CC[C@]3(C)O)C2(C)C [SPATHULENOL] | 1.18 |
| CC(C)=CCC/C(C)=C/CC/C(C)=C/C=O | 1.79 |
| C[C@@H]1CC[C@@H](C(C)(C)O)C(O)C1 (some centres undefined) | 0.87 |
| C=C1CCCC(C)(C)[C@H]2C=C(C)CC[C@@H]12 | 1.6 |
| CC1=CC[C@H]2C(C)=CC[C@@H](C(C)C)[C@@H]2C1 | 2.98 |

| Structure (SMILES) | log K |
| --- | --- |
| CC(C)=CCC[C@H](C)CC=O [(-)-CITRONELLAL] | 1.02 |
| CC(C)=CCCC(C)CCO (centres undefined) [CITRONELLOL] | 0.69 |
| CC1=C[C@@H]2[C@@H](CC1)[C@@](C)(O)CC[C@H]2C(C)C [T-CADINOL] | 1.55 |
| Cc1cc(C(C)(C)C)cc(C(C)(C)C)c1O | 1.79 |
| CC1=CCC[C@]2(C)CC[C@@H](C(C)(C)O)C[C@@H]12 | 1.8 |
| C[C@@H]1CC[C@H]2[C@@H]1[C@H]1[C@@H](CC[C@]2(C)O)C1(C)C | 1.55 |
| CC1=C[C@H]2[C@H](C(C)C)CC[C@@H](C)[C@]2(O)CC1 | 1.8 |
| C=C(C)[C@@H]1CC[C@@H](C)C[C@H]1OC(C)=O | 1.55 |
| CC(C)=CCC/C(C)=C/CC/C(C)=C/CO [FARNESOL] | 1.79 |
| C=C1CC[C@@H]2[C@H]([C@@H]3[C@H](C)CC[C@H]13)C2(C)C | 2.98 |
| CC1=C[C@@H]2C(=C(C)CC[C@H]2C(C)C)CC1 [(+)-DELTA-CADINENE] | 2.98 |
| C=C(C)[C@@H]1CC[C@@H](C)C[C@H]1O [ISOPULEGOL] | 0.87 |
| C[C@@H]1CC[C@@H]2[C@@H]1[C@H]1[C@@H](CC[C@@]2(C)O)C1(C)C [GLOBULOL] | 1.79 |
| C[C@H]1CC[C@@H]2[C@H]1[C@@H]1[C@H](CC[C@]2(C)O)C1(C)C | 1.18 |
| C=C1CC/C=C(\C)CC[C@@H]2[C@@H]1CC2(C)C [BETA-CARYOPHYLLENE] | 2.98 |

test system: Mycobacterium tuberculosis; experiment: Antimicrobial activity against Mycobacterium tuberculosis H37Rv by BACTEC radiometric assay; assay type: functional

| Structure (SMILES) | MIC |
| --- | --- |
| CC(C)=CCC/C(C)=C\CO [NEROL] | 128 µg/mL (≈ 830 µM) |
| CC(C)=CCCC(C)CCO (centres undefined) [CITRONELLOL] | 64 µg/mL (≈ 410 µM) |
| CC(C)=CCC/C(C)=C/CC/C(C)=C/CO [FARNESOL] | 8 µg/mL (≈ 36 µM) |
| CC(C)=CCC/C(C)=C/CO [GERANIOL] | 64 µg/mL (≈ 415 µM) |
